Entries after “also recorded” stand apart in the source; their conditions may differ.
What was measured:
[1] = tested on: ROS accumulation in MIA PaCa-2 cells; experiment: ROS detection assay; format: cell-based, human; conditions: for ROS accumulation / ROS induction after NAC pretreatment: MIA PaCa-2; for ROS accumulation: compounds at 10, 3.3 or 1.1 μM; for ROS induction after NAC pretreatment: NAC 5 mM for 30 min; for ROS induction and cytotoxicity compared with QD325: triphenylphosphonium derivatives
Procedure, shortened: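 MIA PaCa-2 cells were trypsinised (0.05% trypsin-EDTA), loaded with 20 μM H2DCFDA for 30 min at 37 °C, washed, then seeded at 20,000 cells/well. After 30 min they were given test compound, with DMSO for basal signal and unstained cells plus 10 μM compound for autofluorescence. For NAC runs, cells were pretreated with 5 mM NAC for 30 min, with H2O2 as a control. Fluorescence was read at 493/523 nm over time, in duplicates; three independent experiments.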

[2] = tested on: MIA PaCa-2 cells; experiment: MTT cytotoxicity assay, MIA PaCa-2; format: cell-based, human; conditions: for effect of NAC on proliferation inhibitory effect: NAC 5 mM, MTT assay, 72 h; for IC50: Homo sapiens, MIA PaCa-2, 72 h, read-out: IC50 (μM) MIA PaCa-2, MTT assay, 72 h treatment, mean ± SD from three independent experiments
[3] = tested on: MIA PaCa-2 xenograft; conditions: 20 mg/kg, 31-day study, similar MIA PaCa-2 xenograft model; cited from earlier work
[4] = tested on: nascent RNA synthesis in MIA PaCa-2 cells; experiment: Bru-seq analysis for nascent RNA synthesis; format: cell-based, human; conditions: for apoptosis signaling by IPA analysis: 4 h, QD232 3 times IC50, QD325 5 times IC50; for nascent mitochondrial RNA synthesis: MIA PaCa-2, 4-hour treatment, QD232 at 6.9 μM, QD325 at 5.0 μM; for synthesis of NQO1 and HMOX1 RNAs / transcription of DDIT3 and HSPA5: MIA PaCa-2, 4 h; for synthesis of NQO1 and HMOX1 RNAs: QD232 at 1, 2 or 3 times IC50, QD325 at 1, 2 or 5 times IC50; for transcription of DDIT3 and HSPA5: dose-dependent
[5] = tested on: BxPC-3 cells; experiment: MTT cytotoxicity assay, BxPC-3; format: cell-based; conditions: Homo sapiens, BXPC-3, 72 h, read-out: IC50 (μM) BxPC-3, MTT assay, 72 h treatment; mean ± SD from three independent experiments
[6] = tested on: pancreatic cancer; conditions: metastatic pancreatic cancer patients; cited from earlier work
[7] = tolerability in MIA PaCa-2 engrafted NOD/SCID mice; format: in vivo
[8] = tested on: MIA PaCa-2 xenograft; experiment: MIA PaCa-2 xenograft tumor growth in NOD/SCID mice; format: in vivo

CC(=O)c1cccc(NC2=CC(=O)c3ncncc3C2=O)c1 [QD232, reference compound]
ROS accumulation [1]: time-and dose-dependent accumulation of ROS | ROS induction after NAC pretreatment [1]: inhibited | effect of NAC on proliferation inhibitory effect [2]: attenuated | suppression of tumor growth [3]: 65% | apoptosis signaling by IPA analysis [4]: significant activation of apoptosis signaling | nascent mitochondrial RNA synthesis [4]: inhibited | synthesis of NQO1 and HMOX1 RNAs [4]: upregulated in a dose-dependent manner | transcription of DDIT3 and HSPA5 [4]: significantly increased

Nc1ccc(C(=O)NCCC[P+](c2ccccc2)(c2ccccc2)c2ccccc2)cc1 [QD339, (3-(4-Aminobenzamido)propyl)triphenylphosphonium bromide]
IC50 [2]: > 30 µM | IC50 [5]: > 30 µM

FOLFIRINOX
median overall survival [6]: 11.1 months

O=C(NCCC[P+](c1ccccc1)(c1ccccc1)c1ccccc1)c1cccc(NC2=CC(=O)c3ncncc3C2=O)c1.[Br-] [QD359, (3-(3-((5,8-Dioxo-5,8-dihydroquinazolin-6-yl)amino)benzamido)propyl) triphenylphosphonium bromide]
ROS induction and cytotoxicity compared with QD325 [1]: did not show better ROS induction and cytotoxicity than QD325

Nc1cccc(C(=O)NCCC[P+](c2ccccc2)(c2ccccc2)c2ccccc2)c1 [QD358, (3-(3-Aminobenzamido)propyl)triphenylphosphonium bromide]
IC50 [2]: > 30 µM | IC50 [5]: > 30 µM

O=C1C(Nc2ccc(-c3ccccc3)cc2)=CC(=O)c2ncncc21 [QD325, 6-([1,1’-Biphenyl]-4-ylamino)quinazoline-5,8-dione]
ROS accumulation [1]: time-and dose-dependent accumulation of ROS; also recorded: stronger and more rapid ROS accumulation | ROS induction after NAC pretreatment [1]: inhibited | effect of NAC on proliferation inhibitory effect [2]: attenuated | histopathology of H&E stained organ sections ([7]; 5 mg/kg five times a week until day 44): did not reveal any major histopathological changes | systemic toxicity at higher doses ([7]; dose increased from 5 to 20 mg/kg, day 44 to day 67, two mice per group): without any overt systemic toxicity | symptoms of gross toxicity (weakness, weight loss, lethargy) ([7]; study 1, 5 mg/kg five times a week until day 44): No symptoms of gross toxicity | Ki67 staining (proliferation marker) in tumor tissues ([8]; QD325 5 mg/kg five times a week until day 44, immunohistochemistry): decreased | inhibition of tumor growth, experiment of Figure 6E ([8]; QD325 5 mg/kg five times a week, 48 days): 83% | inhibition of tumor growth, experiment of Figure 5A ([8]; QD325 5 mg/kg five times a week, day 44): 76% | NQO1, HO-1, CHOP and GRP78 protein levels in tumor lysates ([8]; QD325-treated vs vehicle-treated tumors): significantly upregulated | apoptosis signaling by IPA analysis [4]: significant activation of apoptosis signaling | nascent mitochondrial RNA synthesis [4]: inhibited | synthesis of NQO1 and HMOX1 RNAs [4]: upregulated in a dose-dependent manner | transcription of DDIT3 and HSPA5 [4]: significantly increased

Nc1ccn([C@@H]2O[C@H](CO)[C@@H](O)C2(F)F)c(=O)n1 [Gemcitabine]
median overall survival [6]: 6.8 months

O=C(NCCC[P+](c1ccccc1)(c1ccccc1)c1ccccc1)c1ccc(NC2=CC(=O)c3ncncc3C2=O)cc1.[Br-] [QD340, (3-(4-((5,8-Dioxo-5,8-dihydroquinazolin-6-yl)amino)benzamido)propyl) triphenylphosphonium bromide]
ROS induction and cytotoxicity compared with QD325 [1]: did not show better ROS induction and cytotoxicity than QD325

COc1cc(NC2=CC(=O)c3ncncc3C2=O)cc(OC)c1OC [QD326, 6-((3,4,5-Trimethoxyphenyl)amino)quinazoline-5,8-dione]
ROS accumulation [1]: time-and dose-dependent accumulation of ROS; also recorded: stronger and more rapid ROS accumulation | ROS induction after NAC pretreatment [1]: inhibited | effect of NAC on proliferation inhibitory effect [2]: attenuated

From PMC6688507 (Journal of medicinal chemistry, 2018)
